{"source": "ChEMBL document CHEMBL5214995", "about": "“Orally Bioavailable Quinoxaline Inhibitors of 15-Prostaglandin Dehydrogenase (15-PGDH) Promote Tissue Repair and Regeneration” (J Med Chem, 2022)", "key": {"[1]": {"assay": "Cmax in CD-1 mouse at 10 mg/kg,po measured upto 1440 mins by LC-MS/MS analysis", "format": "ADME, organism-based", "parameters": "dose 10 mg/kg, time < 1440 min, route po", "details": "in vivo, 24 h", "how_it_was_run": "(§1)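 Female CD1 mice received a single 10 mg/kg PO or 5 mg/kg IV dose in 10% DMSO, 25% PEG400, 1% Tween-80 and 64% D5W (pH 7.4). Groups of three were killed at 0–1440 min, with blood taken by cardiac puncture into ACD. Plasma was extracted into methanol with formic acid and internal standard, and drug was quantified by LC-MS/MS against spiked blank-plasma standards. Cmax and AUC came from noncompartmental analysis.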"}, "[2]": {"assay": "AUC in CD-1 mouse at 10 mg/kg,ip measured upto 1440 mins by LC-MS/MS analysis", "format": "ADME, organism-based", "parameters": "time < 1440 min, dose 10 mg/kg, route ip", "details": "in vivo; for AUC: mouse, 24 h", "how_it_was_run": "(§2)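 Female CD1 mice were given a single 10 mg/kg IP dose. […] Plasma was extracted with methanol/0.15% formic acid containing N-benzylbenzamide internal standard and analysed by LC-MS/MS against spiked blank-plasma standards. Cmax and AUC were derived by noncompartmental analysis.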"}, "Mus musculus [3]": {"tested_on": "Mus musculus", "assay": "Protection against DSS-induced acute ulcerative colitis in […] mouse assessed as increase in body weight at 40 mg/kg,po measured upto 12 days of administration", "format": "functional, organism-based", "details": "time <= 12.0 day"}, "[4]": {"assay": "Oral bioavailability in CD-1 mouse at 10 mg/kg measured upto 1440 mins by LC-MS/MS analysis", "format": "ADME, organism-based", "details": "in vivo, 24 h", "how_it_was_run": "as §1"}, "[5]": {"assay": "Aqueous solubility of the compound under shaking condition by LC-MS/MS analysis", "format": "physicochemical", "details": "buffer"}, "[6]": {"assay": "AUC in CD-1 mouse at 5 mg/kg,iv measured upto 1440 mins by LC-MS/MS analysis", "format": "ADME, organism-based", "parameters": "dose 5 mg/kg, time < 1440 min, route iv", "details": "in vivo, 24 h", "how_it_was_run": "as §1"}, "Mus musculus [7]": {"tested_on": "Mus musculus", "assay": "[…] activity against bone marrow transplanted mouse model assessed as increase in total WBC repopulation at 10 mg/kg,ip bid measured by flow cytometry after 15 days post-transplant recovery period", "format": "functional, organism-based", "details": "time 15.0 day"}, "[8]": {"assay": "Apparent permeability of the compound from apical to basolateral side in human Caco-2 cells measured upto 120 mins by LC-MS/MS analysis", "format": "ADME, cell-based", "details": "caco-2, 2 h", "how_it_was_run": "(§3)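 Caco-2 cells were grown three weeks on 12-well Transwells in DMEM with 20% FBS and supplements, then washed in HBSS with Ca/Mg and 0.5% FBS. Monolayers were used only if TEER exceeded 800 Ωcm², and TEER was rechecked after the assay.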"}, "Mus musculus [9]": {"tested_on": "Mus musculus", "assay": "Protection against DSS-induced acute ulcerative colitis in […] mouse assessed as increase in colon length at 40 mg/kg,po measured after 12 days of administration", "format": "functional, organism-based", "details": "time 12.0 day"}, "Mus musculus [10]": {"tested_on": "Mus musculus", "assay": "Protection against DSS-induced acute ulcerative colitis in […] mouse assessed as increase in colon length at 10 mg/kg,ip measured from 8 to 12 days of administration", "format": "functional, organism-based", "details": "time 8-12 day"}, "Lung [11]": {"tested_on": "Lung", "assay": "In vivo activation of PGE2 in C57BL/6J mouse lung tissue assessed as increase in PGE2 level at 2.5 mg/kg,ip measured after 3 hrs by ELISA", "format": "functional, organism-based", "how_it_was_run": "(§4)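 Female C57bl/6J mice aged 8-9 weeks were dosed IP and euthanised 3 h later. Colon and lung were rinsed in ice-cold PBS with indomethacin (5.6 µg/ml), snap-frozen, pulverised, homogenised in cold PBS/indomethacin, sonicated on ice and centrifuged. PGE2 in the supernatant was measured by ELISA in triplicate and normalised to BCA protein as ng PGE2/mg protein.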"}, "[12]": {"assay": "AUC in CD-1 mouse at 10 mg/kg,po measured upto 1440 mins by LC-MS/MS analysis", "format": "ADME, organism-based", "parameters": "time < 1440 min, dose 10 mg/kg, route po", "details": "in vivo, 24 h", "how_it_was_run": "as §1"}, "[13]": {"assay": "Cmax in CD-1 mouse at 5 mg/kg,iv measured upto 1440 mins by LC-MS/MS analysis", "format": "ADME, organism-based", "parameters": "dose 5 mg/kg, time < 1440 min, route iv", "details": "in vivo, 24 h", "how_it_was_run": "as §1"}, "Colon [14]": {"tested_on": "Colon", "assay": "animal or person", "details": "Mus musculus, C57BL/6J, po, 1.5 h, read-out: INH"}, "[15]": {"assay": "Apparent permeability of the compound from basolateral to apical side in human Caco-2 cells measured upto 120 mins by LC-MS/MS analysis", "format": "ADME, cell-based", "details": "caco-2, 2 h", "how_it_was_run": "as §3"}, "Colon [16]": {"tested_on": "Colon", "assay": "In vivo activation of PGE2 in C57BL/6J mouse colon tissue assessed as increase in PGE2 level at 5 mg/kg,ip measured after 3 hrs by ELISA", "format": "functional, organism-based", "how_it_was_run": "as §4"}, "[17]": {"assay": "Cmax in CD-1 mouse at 10 mg/kg,ip measured upto 1440 mins by LC-MS/MS analysis", "format": "ADME, organism-based", "parameters": "time < 1440 min, dose 10 mg/kg, route ip", "details": "in vivo", "how_it_was_run": "as §2"}, "Mus musculus [18]": {"tested_on": "Mus musculus", "assay": "Protection against DSS-induced acute ulcerative colitis in […] mouse assessed as increase in body weight at 10 mg/kg,ip measured from 7 to 12 days of administration", "format": "functional, organism-based", "details": "time 7-12 day"}, "Mus musculus [19]": {"tested_on": "Mus musculus", "assay": "Protection against DSS-induced acute ulcerative colitis in […] mouse assessed as decrease in cryptitis score at 40 mg/kg,po measured after 12 days of administration", "format": "functional, organism-based", "details": "time 12.0 day"}, "Mus musculus [20]": {"tested_on": "Mus musculus", "assay": "[…] activity against bone marrow transplanted mouse model assessed as increase in RBC repopulation at 10 mg/kg,ip bid measured by flow cytometry after 15 days post-transplant recovery period", "format": "functional, organism-based", "details": "Erythrocyte, time 15.0 day"}, "Mus musculus [21]": {"tested_on": "Mus musculus", "assay": "Protection against DSS-induced acute ulcerative colitis in […] mouse assessed as decrease in cryptitis score at 10 mg/kg,ip measured after 12 days of administration", "format": "functional, organism-based", "details": "time 12.0 day"}, "Colon [22]": {"tested_on": "Colon", "assay": "animal or person", "details": "Mus musculus, C57BL/6J, po, 0.5 h, read-out: INH"}, "Colon [23]": {"tested_on": "Colon", "assay": "In vivo activation of PGE2 in C57BL/6J mouse colon tissue assessed as increase in PGE2 level at 2.5 mg/kg,ip measured after 3 hrs by ELISA", "format": "functional, organism-based", "how_it_was_run": "as §4"}, "Lung [24]": {"tested_on": "Lung", "assay": "In vivo activation of PGE2 in C57BL/6J mouse lung tissue assessed as increase in PGE2 level at 5 mg/kg,ip measured after 3 hrs by ELISA", "format": "functional, organism-based", "how_it_was_run": "as §4"}}, "note": "Active and inactive are the calls of the source. The rule behind the calls is not given here."}
{"smiles": "Cn1ccc2cc(-c3cnc4ccc(C(=O)N5CCCCC5)cc4n3)ccc2c1=O", "values": [{"measurement": "Cmax", "setting": "[1]", "result": 950, "unit": "ng/mL"}, {"measurement": "AUC", "setting": "[2]", "result": 517, "unit": "µg·min/mL"}, {"measurement": "Activity", "setting": "Mus musculus [3]", "result": "Active"}, {"measurement": "F", "setting": "[4]", "result": 63, "unit": "%"}, {"measurement": "solubility thermodynamic", "setting": "[5]", "result": 56, "unit": "µg/mL"}, {"measurement": "AUC", "setting": "[6]", "result": 205, "unit": "µg·min/mL"}, {"measurement": "Activity", "setting": "Mus musculus [7]", "result": "Active"}, {"measurement": "Papp", "setting": "[8]", "result": "45 10^-6 cm/s"}, {"measurement": "Activity", "setting": "Mus musculus [9]", "result": "Active"}, {"measurement": "Activity", "setting": "Mus musculus [10]", "result": "Active"}, {"measurement": "Activity", "setting": "Lung [11]", "result": "Active"}, {"measurement": "AUC", "setting": "[12]", "result": 256, "unit": "µg·min/mL"}, {"measurement": "Cmax", "setting": "[13]", "result": 3000, "unit": "ng/mL"}, {"measurement": "inhibition in vivo at 20 mg/kg", "setting": "Colon [14]", "result": "> 80", "unit": "%"}, {"measurement": "Papp", "setting": "[15]", "result": "34 10^-6 cm/s"}, {"measurement": "Activity", "setting": "Colon [16]", "result": "Active"}, {"measurement": "Cmax", "setting": "[17]; mouse, 24 h", "result": 6400, "unit": "ng/mL"}, {"measurement": "Activity", "setting": "Mus musculus [18]", "result": "Active"}, {"measurement": "Activity", "setting": "Mus musculus [19]", "result": "Active"}, {"measurement": "Activity", "setting": "Mus musculus [20]", "result": "Active"}, {"measurement": "Activity", "setting": "Mus musculus [21]", "result": "Active"}, {"measurement": "inhibition in vivo at 20 mg/kg", "setting": "Colon [22]", "result": "> 90", "unit": "%"}, {"measurement": "Activity", "setting": "Colon [23]", "result": "Active"}, {"measurement": "Activity", "setting": "Lung [24]", "result": "Active"}]}
{"smiles": "O=C(c1ccc2ncc(-c3ccc4ncccc4c3)nc2c1)N1CCCCC1", "values": [{"measurement": "solubility thermodynamic", "setting": "[5]", "result": 55, "unit": "µg/mL"}]}
{"smiles": "O=C(c1ccc2ncc(-c3ccc4c(=O)[nH]ccc4c3)nc2c1)N1CCCCC1", "values": [{"measurement": "AUC", "setting": "[2]", "result": 270, "unit": "µg·min/mL"}, {"measurement": "solubility thermodynamic", "setting": "[5]", "result": 4, "unit": "µg/mL"}, {"measurement": "Cmax", "setting": "[17]; mouse, 24 h", "result": 7400, "unit": "ng/mL"}]}
{"smiles": "O=C(c1ccc2ncc(-c3ccc4cnccc4c3)nc2c1)N1CCCCC1", "values": [{"measurement": "solubility thermodynamic", "setting": "[5]", "result": 14, "unit": "µg/mL"}]}
{"smiles": "Cl.Nc1ncc(-c2cnc3ccc(C(=O)N4CCCCC4)cc3n2)cc1Cl", "values": [{"measurement": "AUC at 24 h", "setting": "[2]; CD-1, mouse", "result": 2870, "unit": "ng·h/mL"}, {"measurement": "Activity", "setting": "Colon [16]", "result": "Active"}, {"measurement": "Cmax", "setting": "[17]; CD-1, mouse, read-out: Cmax", "result": 3000, "unit": "ng/mL"}, {"measurement": "Activity", "setting": "Lung [24]", "result": "Active"}]}
